Measured values published in ChEMBL document CHEMBL4422685, “Design, synthesis and evaluation of a series of 5-methoxy-2,3-naphthalimide derivatives as AcrB inhibitors for the reversal of bacterial resistance” (Bioorg Med Chem Lett, 2019).

Columns and labels:
[1] = target: T1, Multidrug efflux pump subunit AcrB (Escherichia coli (strain K12)) (UniProt P31224); experiment: Inhibition of AcrB in wild-type drug-resistant Escherichia coli […] assessed as potentiation of levofloxacin-induced antimicrobial activity by measuring levofloxacin MIC at 32 ug/ml by checkerboard titration method (reference value: 0.063 ug/ml)
T1 sequence (whole entry): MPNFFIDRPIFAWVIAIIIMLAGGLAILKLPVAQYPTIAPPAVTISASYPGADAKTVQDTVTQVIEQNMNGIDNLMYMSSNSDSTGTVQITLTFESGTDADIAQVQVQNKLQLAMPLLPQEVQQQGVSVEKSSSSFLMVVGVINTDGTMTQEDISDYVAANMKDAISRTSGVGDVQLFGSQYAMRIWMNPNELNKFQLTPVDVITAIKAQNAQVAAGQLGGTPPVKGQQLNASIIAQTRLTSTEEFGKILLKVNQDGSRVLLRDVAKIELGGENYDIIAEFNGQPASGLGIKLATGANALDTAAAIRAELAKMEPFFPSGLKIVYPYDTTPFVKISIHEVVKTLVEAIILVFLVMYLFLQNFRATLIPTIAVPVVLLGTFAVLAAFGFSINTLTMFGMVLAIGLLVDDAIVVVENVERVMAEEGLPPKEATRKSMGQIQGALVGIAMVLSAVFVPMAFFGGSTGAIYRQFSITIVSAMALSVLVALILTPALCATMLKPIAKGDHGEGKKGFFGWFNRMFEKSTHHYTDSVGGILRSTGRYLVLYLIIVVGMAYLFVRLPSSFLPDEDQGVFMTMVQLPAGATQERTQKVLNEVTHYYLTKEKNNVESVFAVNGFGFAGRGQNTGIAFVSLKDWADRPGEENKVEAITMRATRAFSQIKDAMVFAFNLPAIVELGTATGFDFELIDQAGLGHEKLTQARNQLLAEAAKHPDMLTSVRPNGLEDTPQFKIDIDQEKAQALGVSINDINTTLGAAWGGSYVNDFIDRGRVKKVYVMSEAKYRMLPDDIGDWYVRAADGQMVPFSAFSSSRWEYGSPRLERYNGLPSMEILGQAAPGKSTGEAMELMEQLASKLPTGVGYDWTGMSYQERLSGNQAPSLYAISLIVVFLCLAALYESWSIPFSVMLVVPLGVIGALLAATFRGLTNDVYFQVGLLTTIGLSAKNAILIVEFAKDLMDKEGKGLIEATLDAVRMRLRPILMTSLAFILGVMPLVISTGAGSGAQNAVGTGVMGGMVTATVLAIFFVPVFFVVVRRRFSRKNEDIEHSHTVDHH

[2] = target: T1, Multidrug efflux pump subunit AcrB (Escherichia coli (strain K12)); experiment: Inhibition of AcrB in wild-type drug-resistant Escherichia coli […] assessed as potentiation of chloramphenicol-induced antimicrobial activity by measuring chloramphenicol MIC at 8 ug/ml by checkerboard titration method (Rvb =16 ug/ml)
[3] = target: T1, Multidrug efflux pump subunit AcrB (Escherichia coli (strain K12)); experiment: Inhibition of AcrB in wild-type drug-resistant Escherichia coli […] assessed as potentiation of levofloxacin-induced antimicrobial activity by measuring levofloxacin MIC at 8 ug/ml by checkerboard titration method (reference value: 0.063 ug/ml)
[4] = target: T1, Multidrug efflux pump subunit AcrB (Escherichia coli (strain K12)); experiment: Inhibition of AcrB in wild-type drug-resistant Escherichia coli […] assessed as potentiation of chloramphenicol-induced antimicrobial activity by measuring chloramphenicol MIC at 32 ug/ml by checkerboard titration method (Rvb =16 ug/ml)
[5] = target: T1, Multidrug efflux pump subunit AcrB (Escherichia coli (strain K12)); experiment: Inhibition of AcrB in wild-type drug-resistant Escherichia coli […] assessed as potentiation of tetraphenyl phosphonium chloride-induced antimicrobial activity by measuring tetraphenyl phosphonium chloride MIC at 32 ug/ml by checkerboard titration method (reference value: 1024 ug/ml)
[6] = target: T1, Multidrug efflux pump subunit AcrB (Escherichia coli (strain K12)); experiment: Inhibition of AcrB in wild-type drug-resistant Escherichia coli […] assessed as potentiation of chloramphenicol-induced antimicrobial activity by measuring chloramphenicol MIC at 128 ug/ml by checkerboard titration method (Rvb =16 ug/ml)
[7] = target: T1, Multidrug efflux pump subunit AcrB (Escherichia coli (strain K12)); experiment: Inhibition of AcrB in wild-type drug-resistant Escherichia coli […] assessed as potentiation of tetraphenyl phosphonium chloride-induced antimicrobial activity by measuring tetraphenyl phosphonium chloride MIC at 16 ug/ml by checkerboard titration method (reference value: 1024 ug/ml)
[8] = target: T1, Multidrug efflux pump subunit AcrB (Escherichia coli (strain K12)); experiment: Inhibition of AcrB in wild-type drug-resistant Escherichia coli […] assessed as potentiation of levofloxacin-induced antimicrobial activity by measuring levofloxacin MIC at 128 ug/ml by checkerboard titration method (reference value: 0.063 ug/ml)
[9] = target: T1, Multidrug efflux pump subunit AcrB (Escherichia coli (strain K12)); experiment: Inhibition of AcrB in wild-type drug-resistant Escherichia coli […] assessed as potentiation of tetraphenyl phosphonium chloride-induced antimicrobial activity by measuring tetraphenyl phosphonium chloride MIC at 128 ug/ml by checkerboard titration method (reference value: 1024 ug/ml)
[10] = target: T1, Multidrug efflux pump subunit AcrB (Escherichia coli (strain K12)); experiment: Inhibition of AcrB in wild-type drug-resistant Escherichia coli […] assessed as potentiation of levofloxacin-induced antimicrobial activity by measuring levofloxacin MIC at 16 ug/ml by checkerboard titration method (reference value: 0.063 ug/ml)
[11] = target: T1, Multidrug efflux pump subunit AcrB (Escherichia coli (strain K12)); experiment: Inhibition of AcrB in wild-type drug-resistant Escherichia coli […] assessed as potentiation of erythromycin-induced antimicrobial activity by measuring erythromycin MIC at 64 ug/ml by checkerboard titration method (reference value: 64 ug/ml)
[12] = target: T1, Multidrug efflux pump subunit AcrB (Escherichia coli (strain K12)); experiment: Inhibition of AcrB in wild-type drug-resistant Escherichia coli […] assessed as potentiation of erythromycin-induced antimicrobial activity by measuring erythromycin MIC at 128 ug/ml by checkerboard titration method (reference value: 64 ug/ml)
[13] = target: T1, Multidrug efflux pump subunit AcrB (Escherichia coli (strain K12)); experiment: Inhibition of AcrB in wild-type drug-resistant Escherichia coli […] assessed as potentiation of erythromycin-induced antimicrobial activity by measuring erythromycin MIC at 16 ug/ml by checkerboard titration method (reference value: 64 ug/ml)
Escherichia coli [14] = experiment: Toxicity against AcrB deficient Escherichia coli AcrB lacking at 128 ug/ml; type: organism-based; conditions: in vivo
Summary of the method: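 MIC determination against wild-type resistant E. coli BW25113 and an isogenic acrB-deleted strain; highest concentration tested 128 mg/L.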

[15] = target: T1, Multidrug efflux pump subunit AcrB (Escherichia coli (strain K12)); experiment: Inhibition of AcrB in wild-type drug-resistant Escherichia coli […] assessed as potentiation of erythromycin-induced antimicrobial activity by measuring erythromycin MIC at 8 ug/ml by checkerboard titration method (reference value: 64 ug/ml)
[16] = target: T1, Multidrug efflux pump subunit AcrB (Escherichia coli (strain K12)); experiment: Inhibition of AcrB in wild-type drug-resistant Escherichia coli […] assessed as potentiation of chloramphenicol-induced antimicrobial activity by measuring chloramphenicol MIC at 64 ug/ml by checkerboard titration method (Rvb =16 ug/ml)
Escherichia coli [17] = experiment: Disruption of Escherichia coli inner membrane integrity at 128 ug/ml after 10 mins by DiOC2(3) probe based fluorescence assay; type: ADME, organism-based; conditions: in vivo
Summary of the method: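 Bacterial suspensions pre-exposed to compound for 10 min, then DiOC2(3) added and fluorescence followed to plateau. Cells re-energized with 0.5% glucose; membrane potential (inside negative) read as fluorescence rise to plateau, then collapsed with the proton ionophore CCCP. Untreated cells run alongside.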

| Structure (SMILES) | MIC [1] | MIC [2] | MIC [3] | MIC [4] | MIC [5] | MIC [6] | MIC [7] | MIC [8] | MIC [9] | MIC [10] | MIC [11] | MIC [12] | MIC [13] | Activity (Escherichia coli [14]) | MIC [15] | MIC [16] | Activity (Escherichia coli [17]) |
| --- | --- | --- | --- | --- | --- | --- | --- | --- | --- | --- | --- | --- | --- | --- | --- | --- | --- |
| COc1ccc(CN2C(=O)c3cc4cccc(OC)c4cc3C2=O)cc1 | 0.063 mg/L | 16 mg/L | 0.063 mg/L | 16 mg/L | 1020 mg/L | 16 mg/L | 1020 mg/L | 0.063 mg/L | 1020 mg/L | 0.063 mg/L | 32 mg/L | 32 mg/L | 32 mg/L | Non-Toxic | 64 mg/L | 16 mg/L | – |
| COc1cccc2cc3c(cc12)C(=O)N(C(C)C)C3=O | 0.063 mg/L | 8 mg/L | 0.063 mg/L | 8 mg/L | 1020 mg/L | 8 mg/L | 1020 mg/L | 0.0313 mg/L | 512 mg/L | 0.063 mg/L | 32 mg/L | 32 mg/L | 32 mg/L | Non-Toxic | 32 mg/L | 8 mg/L | Non-Toxic |
| CCCCCN1C(=O)c2cc3cccc(OC)c3cc2C1=O | 0.063 mg/L | 16 mg/L | 0.063 mg/L | 8 mg/L | 1020 mg/L | 4 mg/L | 1020 mg/L | 0.0313 mg/L | 512 mg/L | 0.063 mg/L | 32 mg/L | 8 mg/L | 64 mg/L | Non-Toxic | 64 mg/L | 8 mg/L | Non-Toxic |
| CCCCCCN1C(=O)c2cc3cccc(OC)c3cc2C1=O | 0.063 mg/L | 16 mg/L | 0.063 mg/L | 16 mg/L | 512 mg/L | 8 mg/L | 1020 mg/L | 0.0313 mg/L | 128 mg/L | 0.063 mg/L | 16 mg/L | 8 mg/L | 32 mg/L | Non-Toxic | 64 mg/L | 8 mg/L | Non-Toxic |
| COc1cccc2cc3c(cc12)C(=O)N(C)C3=O | 0.0313 mg/L | 16 mg/L | 0.063 mg/L | 16 mg/L | 1020 mg/L | 16 mg/L | 1020 mg/L | 0.0313 mg/L | 1020 mg/L | 0.063 mg/L | 32 mg/L | 32 mg/L | 64 mg/L | Non-Toxic | 64 mg/L | 16 mg/L | Non-Toxic |
